Source: BindingDB's records for doi:10.1021/acs.jmedchem.7b00693 (The University of Tokyo, 2017)

Molecular target: Probable G-protein coupled receptor 34 (Mus musculus, UniProt Q9R1K6)
Experiment: Agonist activity at mouse GPR34 expressed in HEK293 cells co-transfected with AP-TGFalpha/chimeric Galphaq/i1 assessed as induction of ectodomain shedding of membrane bound AP-TGFalpha after 1 hr
In short: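 HEK293A cells transiently co-transfected with AP-TGFα, chimeric Gαq/i1 and GPR34 (human for line 1, mouse for line 3) or empty vector (mock). After 24 h, cells were suspended in HBSS with 5 mM HEPES pH 7.4 and preincubated 30 min with 10 μM (final) Ki16425. Compounds in HBSS with 0.01% fatty acid-free BSA were added for 1 h at 37 °C. AP activity in medium and on cells was read as OD405 with p-NPP after 1 h at room temperature.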

Probable G-protein coupled receptor 34, sequence (Q9R1K6 whole entry, the tested form may be a part): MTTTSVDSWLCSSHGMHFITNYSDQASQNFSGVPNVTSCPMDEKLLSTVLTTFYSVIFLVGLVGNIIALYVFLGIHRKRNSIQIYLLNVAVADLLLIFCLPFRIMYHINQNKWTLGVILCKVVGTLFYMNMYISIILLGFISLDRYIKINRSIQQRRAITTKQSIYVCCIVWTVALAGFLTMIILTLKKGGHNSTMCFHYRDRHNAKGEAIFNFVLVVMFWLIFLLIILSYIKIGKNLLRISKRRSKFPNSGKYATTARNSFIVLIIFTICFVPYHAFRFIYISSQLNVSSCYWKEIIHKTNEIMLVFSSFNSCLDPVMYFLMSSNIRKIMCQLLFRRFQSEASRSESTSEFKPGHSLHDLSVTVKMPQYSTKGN

SMILES	EC50 [µM]
CCCCCCCC/C=C\CCCCCCCC(=O)OCCCOP(=O)(O)OC[C@H](N)C(=O)O	> 3.16
CC(C)(C)c1ccccc1Oc1cccc(COc2ccccc2CCC(=O)OCCCOP(=O)(O)OC[C@H](N)C(=O)O)c1	> 3.16
N[C@@H](COP(=O)(O)OCCCOC(=O)CCc1ccccc1OCc1cccc(OCc2ccccc2)c1)C(=O)O	> 3.16
N[C@@H](COP(=O)(O)OCCCOC(=O)CCc1ccccc1OCc1cccc(-c2ccccc2)c1)C(=O)O	> 3.16
CCCCCCOc1cccc(COc2ccccc2CCC(=O)OCCCOP(=O)(O)OC[C@H](N)C(=O)O)c1	> 3.16
CCCCCCOCC#CCOc1ccccc1CCC(=O)OCCCOP(=O)(O)OC[C@H](N)C(=O)O	> 3.16
